Measurements as given in ChEMBL document CHEMBL3272083, “Antiinflammatory and analgesic diastereoisomeric derivatives of indan-5-acetic acid” (J Med Chem, 1978).

What was measured:
[1] = tested on: Rattus norvegicus; experiment: (§1) Gastrointestinal toxicity in po dosed rat assessed as ulcerogenic activity after 6 hrs administered in 1% w/v arabic gum; assay type: organism-based; conditions: in vivo, 6 h
In short: (§2)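 Fasted rats dosed orally, compound suspended in 1% w/v arabic gum. Stomachs examined 6 h after dosing; gastric ulcer intensity graded on a 0–3 scale. The 50% ulcerogenic dose (UD50) was read graphically.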

[2] = tested on: Rattus norvegicus; experiment: Analgesic activity in po dosed rat assessed as inhibition of phenylbenzoquinone-induced writhing administered in 1% w/v arabic gum; assay type: functional
In short: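 Oral dosing in 1% w/v arabic gum vehicle. Read-out was antagonism of writhing produced by phenylbenzoquinone. ED50 with 95% confidence limits was calculated by Bliss's method.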

[3] = tested on: Rattus norvegicus; experiment: Antiinflammatory activity in po dosed rat assessed as inhibition of carrageenan-induced edema administered in 1% w/v arabic gum; assay type: functional
In short: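 Given orally in 1% w/v arabic gum vehicle. Read-out was carrageenan-induced edema. ED50 and 95% confidence limits were derived by Bliss's method.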

[4] = as §1; assay type: organism-based; conditions: in vivo, read-out: UD50; in short: as §2
[5] = Rattus norvegicus, po, read-out: ED50

In the case of `CC(C(=O)O)c1ccc2c(c1)CC(C(C)C)C2` (single isomer, unassigned; (-)) [ISOPROFEN], the UD50 [1] was 87 mg/kg, the ED50 [2] was 17 mg/kg and the ED50 [3] was 32 mg/kg.
Work on `CC(C(=O)O)c1ccc2c(c1)CC(C(C)C)C2` (racemic) [ISOPROFEN] yielded a TD50 at 6 h [4] of 62 mg/kg, an ED50 [2, 5] of 9 mg/kg and an ED50 [3, 5] of 29 mg/kg.
`CC1Cc2ccc(CC(=O)O)cc2C1` (racemic) showed an ED50 [2, 5] of 175 mg/kg.
For `CCC1Cc2ccc(C(C)C(=O)O)cc2C1` (racemic), the TD50 at 6 h [4] was 65 mg/kg, the ED50 [2, 5] was 6 mg/kg and the ED50 [3, 5] was 36 mg/kg.
`CC(C)C1Cc2ccc(CC(=O)O)cc2C1` (racemic) gave a TD50 at 6 h [4] of 335 mg/kg, an ED50 [2, 5] of 57 mg/kg and an ED50 [3, 5] of 155 mg/kg.
With `CC(C(=O)O)c1ccc2c(c1)CC(C(C)C)C2` (single isomer, unassigned; (+)) [ISOPROFEN] the UD50 [1] was 46 mg/kg, the ED50 [2] was 10 mg/kg and the ED50 [3] was 24 mg/kg.
Work on `CC(C)[C@@H]1Cc2ccc([C@H](C)C(=O)O)cc2C1` yielded an ED50 [2, 5] of 9 mg/kg.
`CC(C)Cc1ccc(C(C)C(=O)O)cc1` (centres undefined) [IBUPROFEN] showed a TD50 at 6 h [4] of 40 mg/kg, an ED50 [2, 5] of 17 mg/kg and an ED50 [3, 5] of 44 mg/kg.
Work on `CC1Cc2ccc(C(C)C(=O)[O-])cc2C1.[Na+]` (racemic) yielded an ED50 [2, 5] of 24 mg/kg.
For `CCC1Cc2ccc(CC(=O)O)cc2C1` (racemic), the TD50 at 6 h [4] was 125 mg/kg, the ED50 [2, 5] was 104 mg/kg and the ED50 [3, 5] was over 256 mg/kg.
